# Shown are actives, neighbours in structure and some others; about 3.5% of the full set was active somewhere.
# RGS4 inh: human RGS4 inhibition; P49798; HEK293 M3R/RGS4 inducible, Fluo-4 calcium flux; stronger effect = higher value; triggered by carbachol at its EC20; B-score at 10 µM; hit rate 0.45% among 310,000; AID 463165;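 active means B-score, a plate-corrected calcium signal, over three deviations above library mean, with baseline fluorescence within five deviations of library mean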;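 further: RGS4 expression induced by doxycycline in cells with stable M3 receptor; B-score is computed from the integrated fluorescence ratio over baseline after carbachol; higher B-score means a larger calcium signal and so more RGS4 inhibition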
# Target sequence (P49798 whole entry, looked up): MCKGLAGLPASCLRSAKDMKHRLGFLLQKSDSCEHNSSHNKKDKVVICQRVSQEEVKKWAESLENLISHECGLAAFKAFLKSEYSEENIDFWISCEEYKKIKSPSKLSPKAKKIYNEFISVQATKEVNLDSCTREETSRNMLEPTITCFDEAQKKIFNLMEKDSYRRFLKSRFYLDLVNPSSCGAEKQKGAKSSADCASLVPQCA
# RGS4 pot: potentiators or activators of RGS4; HEK293 M3R/inducible RGS4, carbachol calcium flux Fluo4; stronger effect = lower value; B-score at 10 µM; AID 463111; hit rate 0.92% among 310,000;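 active means B-score of the integrated calcium signal more than 4 SD below the library mean, with starting fluorescence not abnormally high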;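 further: negative B-score means reduced calcium response which marks RGS4 activation or potentiation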
#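 test system = M3R-expressing HEK293 line, RGS4 induced by doxycycline | probe or stimulus = carbachol at ECmax as muscarinic agonist stimulus | timing = dye loading 30 min 37 °C, buffer rest 30 min RT | signal = calcium dye Fluo4 fluorescence | evaluation = B score from integrated fluorescence ratio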
# MrgX1 ag: activates human MrgX1 receptor signaling | B-score at 10 µM | hit rate 0.44% among 310,000 | MrgX1-HEK293 cells, Fluo-4 calcium fluorescence, agonist mode; stronger effect = higher value;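 active means calcium response B-score plate-corrected fluorescence ratio at least 3 library SD, with starting fluorescence B-score inside 5 SD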
# Target sequence (Q96LB2 whole entry, looked up): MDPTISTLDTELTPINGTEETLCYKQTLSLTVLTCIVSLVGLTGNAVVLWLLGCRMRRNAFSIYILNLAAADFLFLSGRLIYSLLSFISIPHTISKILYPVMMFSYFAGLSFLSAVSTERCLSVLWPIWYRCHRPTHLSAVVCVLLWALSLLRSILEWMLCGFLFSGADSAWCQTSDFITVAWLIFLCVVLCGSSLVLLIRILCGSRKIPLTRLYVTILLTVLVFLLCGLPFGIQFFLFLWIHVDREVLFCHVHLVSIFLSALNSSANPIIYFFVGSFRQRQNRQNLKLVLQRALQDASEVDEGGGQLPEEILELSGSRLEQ
#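 times = overnight plating, then 30 min 37 °C plus 30 min room-temperature dye loading | assay system = stable human MrgX1 HEK293 cell line | input = fifteen thousand cells per well | signal = kinetic calcium dye fluorescence, Fluo-4 NW | dosing = compound delivered in addition one of three | read-out = B-scored fluorescence response ratio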
# MrgX1 antagonist: blocks BAM8-22 activation of human MrgX1 receptor; MRGX1-HEK293 calcium flux, Fluo-4, BAM8-22 antagonism; stronger effect = lower value; Q96LB2; hit rate 1.3% among 310,000; AID 588676; B-score at 10 µM;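 active means calcium-response B-score plate-corrected more than 3 library SD below zero, starting fluorescence within 5 deviations, no agonist response on first addition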;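 further: peak minus trough fluorescence over baseline after final BAM8-22 challenge near maximal dose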
# MrgX1 allo act: allosterically activates human MrgX1 receptor signaling; MrgX1-HEK293, Fluo-4 calcium flux, FDSS; stronger effect = higher value; Q96LB2; AID 588675; hit rate 0.63% among 310,000; B-score at 10 µM;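 active means plate-corrected calcium response at least 3 library SD above typical, normal starting fluorescence, not activating the receptor alone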;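 further: compound read alongside a low EC10 to EC30 dose of BAM8-22 agonist; peak minus trough fluorescence over baseline measured at the second addition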
# RGS4 block valid: RGS4 inhibitor validation | shares compounds with RGS4 inh | HEK293 M3R/RGS4, carbachol calcium Fluo-4 fluorescence; carbachol added at its EC20; 0 = buffer wells, 100 = carbachol control | calcium response, % at 10 µM | hit rate 65% among 1,700;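 active means duplicate-averaged calcium response above the buffer-only control mean plus 5 SD of those controls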;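 further: integrated fluorescence ratio F max minus min over baseline F0; higher response in RGS4-induced cells means RGS4 inhibition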
# M3R Ca ctr: counter-screen for RGS4 inhibitors: effect in non-induced cells. shares compounds with RGS4 inh. HEK293 M3R non-induced, carbachol calcium Fluo-4; submaximal (EC20) carbachol stimulus; buffer wells 0%, carbachol control wells 100%. activity (percent), % at 10 µM. hit rate 20% among 1,900. AID 493000; call rule not given here;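 further: RGS4 induction absent so cells express M3R without RGS4; higher means more calcium signal and flags a non-specific hit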
# M3R basal Ca ctr: second counter-screen for RGS4 inhibitors: non-induced cells without carbachol. shares compounds with RGS4 inh. HEK293 M3R/RGS4 non-induced, Fluo-4 calcium, no carbachol; normalised: buffer wells 0%, carbachol wells 100%. calcium response (agonist-mode artifact), % at 10 µM. hit rate 22% among 1,900;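 active means duplicate-averaged calcium rise in uninduced cells above buffer wells' mean plus 5 SD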
# MrgX1 ag reconf: human MrgX1 agonism, re-confirmation screen | shares compounds with MrgX1 ag | MrgX1-HEK293, Fluo-4 calcium fluorescence, FDSS | activation, % at 10 µM | hit rate 78% among 600 | AID 602412;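 active means calcium signal rise, corrected for plate position, at least 3 library SD high, with starting brightness within 5 such deviations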; further: reference of the scale not given here
# HEK293 Ca flux: counter-screen for MrgX1 antagonists: effect in parental HEK293 cells; fluorescence ratio F(max-min)/F0 at 10 µM; AID 624111; Fluo-4 calcium fluorescence, FDSS; shares compounds with MrgX1 antagonist; hit rate 2% among 4,000;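 active means duplicate-averaged calcium fluorescence ratio at least three times the standard deviation of buffer wells, a nonspecific response in parental cells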
# HEK293 Ca counter: activity in parental HEK293 cells without MrgX1. fluorescence ratio F(max-min)/F0 at 10 µM. parental HEK293 calcium flux, Fluo-4 fluorescence ratio; stronger effect = higher value. shares compounds with MrgX1 antagonist. hit rate 0.4% among 4,000;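 active means calcium fluorescence ratio, averaged over duplicates, at least 3 SD of the buffer-well ratio, meaning a nonspecific response in receptor-free cells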;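 further: untransfected parental HEK293 lacking MrgX1 used as counterscreen for MrgX1 allosteric activators; fluorescence change taken during the second addition on a kinetic imager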
# HEK293 Ca cntr2: MrgX1 activator counter-screen hit in parental HEK293 cells | shares compounds with MrgX1 antagonist | Fluo-4 calcium fluorescence (FDSS); stronger effect = higher value | fluorescence ratio F(max-min)/F0 at 10 µM | hit rate 8.7% among 4,000 | AID 624115;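 active means calcium fluorescence ratio at least three times the spread of buffer wells, meaning a non-specific response in parental cells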
# Numbers without * were called inactive; i = inactive; · = not tested or not shown.
SMILES,RGS4 inh,RGS4 pot,MrgX1 ag,MrgX1 antagonist,MrgX1 allo act,RGS4 block valid,M3R Ca ctr,M3R basal Ca ctr,others
COc1cc(O)cc2c1C(=O)OC(C)CCCC(=O)CCC/C=C\2 (stereo unspecified),i,i,i,i,i,·,i,i,
O=C(N/N=C/c1c(O)n(Cc2ccc(F)cc2)c(=O)[nH]c1=O)c1ccccc1O,i,i,i,i,i,i,i,i,
COc1ccc(CN2C(=O)NC(=O)/C(=C/c3ccc([N+](=O)[O-])s3)C2=O)cc1,8.89*,i,i,i,i,29.0%*,i,i,
C/C1=C\[C@@H](C)C/C=C/[C@H]2[C@@H]3O[C@]3(C)[C@@H](C)[C@H]3[C@H](Cc4c[nH]c5ccccc45)NC(=O)[C@]32C(=O)/C=C/C(=O)[C@@H]1O,11.4*,i,i,i,10.7*,46.5%*,i,17.5%*,
COc1ccc(Cn2c(O)c(/C=N/NC(=O)c3ccccc3)c(=O)[nH]c2=O)cc1,i,i,i,i,i,·,i,9.5%*,
CCC(C(=O)N1CCC2(CC1)OCCO2)n1c2ccccc2c2nc(=O)cc(C)n21 (stereo unspecified),i,i,i,i,i,·,·,·,
O=C1NC(=O)N(Cc2ccc(F)cc2)C(=O)/C1=C\c1ccc([N+](=O)[O-])s1,6.28*,i,i,i,i,20.5%*,i,i,
CN1c2ccc([N+](=O)[O-])cc2CC2(C(=O)NC(=O)N(c3ccc(Br)cc3)C2=O)C1c1ccccc1 (stereo unspecified),i,i,i,i,i,·,·,·,
Cc1cc(OCC(=O)NC(Cc2ccc(Cl)cc2)C(=O)O)c2c3c(c(=O)oc2c1)CCCC3 (stereo unspecified),i,i,i,i,i,·,·,·,
Cc1cc(OCC(=O)NCc2ccc(S(N)(=O)=O)cc2)c2c3c(c(=O)oc2c1)CCC3,i,i,i,i,i,·,·,·,
C[C@H]1C(=O)O[C@@H]2CCN3CC=C(COC(=O)[C@](C)(O)[C@]1(C)O)[C@H]23,·,·,i,i,i,·,·,·,
C=C(CO)CC1CC(O)[C@]2(C)OC3CC4OC5C[C@]6(C)O[C@]7(C)CCC8OC9C[C@]%10(C)OC%11C(C)=CC(=O)OC%11CC%10OC9C[C@@H](C)C8OC7CC6O[C@]5(C)C/C=C\C4OC3CC2O1 (stereo partly specified),i,i,i,i,i,·,i,i,
Oc1cccc(/C=N/NP(=S)(c2ccccc2)c2ccccc2)c1,i,i,i,i,i,·,·,·,
CN1C(=O)/C(=C\c2ccc(N3CCCCCC3)cc2)C(=O)NC1=S,i,i,i,i,i,·,·,·,
C[C@H]1CCCC(=O)CCC/C=C/c2cc(O)cc(O)c2C(=O)O1,8.18*,i,i,i,i,35.0%*,i,i,
C[C@]12CC[C@H](O)C[C@H]1CC[C@@H]1[C@@H]2C[C@@H](O)[C@]2(C)[C@@H](C3=CC(=O)OC3)CC[C@]12O,·,·,i,i,i,·,·,·,
CNCCc1ccc(O)c(O)c1,i,i,42.9*,i,i,·,·,·,MrgX1 ag reconf=116.0%*;HEK293 Ca flux=i;HEK293 Ca counter=i;HEK293 Ca cntr2=i
CSc1ccc(CN2CCN(Cc3ccccc3Cl)CC2)cc1,i,i,i,i,i,·,·,·,
C/C(=N\N1CCCCCC1)c1c(O)n(-c2ccc(C)cc2)c(=O)[nH]c1=O,i,i,i,i,i,·,·,·,
CCCN(CC1CC1)CC(O)c1ccccc1 (stereo unspecified),i,i,i,i,i,·,·,·,
C=C1C(=O)O[C@H]2[C@H]1[C@H](OC(=O)CC(=O)O[C@@H]1C[C@@H](C)[C@@H]3C=CC(=O)[C@@]3(C)[C@H]3OC(=O)C(=C)[C@H]13)C[C@@H](C)[C@H]1C=CC(=O)[C@]12C,i,i,i,i,i,·,·,·,
NCc1cc(=O)[nH]o1,·,·,i,i,i,·,·,·,
COc1cc(/C=C(/C)[N+](=O)[O-])ccc1OCc1ccccc1Cl,31.3*,i,i,i,i,10.5%*,i,38.5%*,
O=C(N/N=C/c1c(O)n(CCc2ccccc2)c(=O)[nH]c1=O)c1ccccc1O,i,i,i,i,i,i,i,9.0%*,
Nc1c(C(=O)NCc2ccco2)c2nc3ccccc3nc2n1CCN1CCOCC1,5.33*,i,i,i,i,13.5%*,42.5%*,15.5%*,
SMILES,RGS4 inh,RGS4 pot,MrgX1 ag,MrgX1 antagonist,MrgX1 allo act,RGS4 block valid,M3R Ca ctr,M3R basal Ca ctr,others
CCC(C)n1c(O)c(/C=N/N2CCOCC2)c(=O)[nH]c1=S (stereo unspecified),i,i,i,i,i,·,·,·,
C[C@H]1OC[C@@H](C[N+](C)(C)C)O1,i,i,112*,i,i,·,·,·,MrgX1 ag reconf=549.9%*;HEK293 Ca flux=i;HEK293 Ca counter=i;HEK293 Ca cntr2=107*
CN1[C@@H]2CC[C@H]1CC(OC1c3ccccc3CCc3ccccc31)C2 (stereo partly specified),·,·,i,i,i,·,·,·,
O=c1[nH]c(=O)n(-c2ccccc2)c(O)c1/C=C1/C(c2ccccc2)=Nc2ccccc21,9.13*,i,42.3*,i,i,30.5%*,i,16.0%*,
O=C(N/N=C/c1c(O)n(Cc2ccccc2)c(=O)[nH]c1=O)c1ccccc1O,6.9*,i,i,i,i,11.5%*,i,i,
CC1OC(C[N+](C)(C)C)CC1O (stereo unspecified),·,·,79.7*,i,i,·,·,·,MrgX1 ag reconf=501.5%*;HEK293 Ca flux=i;HEK293 Ca counter=i;HEK293 Ca cntr2=104*

# Screens (PubChem BioAssay)
